ChEMBL document CHEMBL1255456, “Effect of NlpE overproduction on multidrug resistance in Escherichia coli” (2010)
In brackets after ≈: the same amount, converted by molar mass. Activity calls are given as the source filed them. No cut-off for these calls is given here.

Tests used:
Escherichia coli [1] = assay: Antibacterial activity against Escherichia coli NKE161 harboring deletion mutation in acrB protein, vector expressing tolC gene and plasmid expressing nlpE gene; assay type: functional
Escherichia coli [2] = assay: Antibacterial activity against Escherichia coli NKE159 harboring deletion mutation in acrB, cpxAR protein and plasmid expressing nlpE gene; assay type: functional
Escherichia coli [3] = assay: Antibacterial activity against Escherichia coli NKE157 harboring deletion mutation in acrB, acrD protein and plasmid expressing nlpE gene; assay type: functional
Escherichia coli [4] = assay: Antibacterial activity against Escherichia coli NKE1316 harboring deletion mutation in acrB, acrD and mdtABC protein; assay type: functional
Escherichia coli [5] = assay: Antibacterial activity against Escherichia coli NKE1359 harboring deletion mutation in acrB protein and plasmid expressing BADnlpE gene in presence of increasing concentration of arabinose; assay type: functional, organism-based
Method in brief: (§1)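 ΔacrB host carrying empty pBAD33 or pBAD33 with nlpE under the arabinose-inducible PBAD promoter. MICs of oxacillin, cloxacillin, nafcillin, cefamandole, aztreonam, novobiocin, deoxycholate and kanamycin were measured with arabinose at several concentrations from 0 to 10,000 μM. Each MIC determination was repeated at least three times.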

Escherichia coli [6] = assay: Antibacterial activity against Escherichia coli NKE154 harboring vector expressing acrB deletion mutant; assay type: functional
Escherichia coli [7] = assay: Antibacterial activity against Escherichia coli NKE1369 harboring deletion mutation in acrB, acrD, mdtABC protein and plasmid expressing nlpE gene; assay type: functional
Escherichia coli [8] = assay: Antibacterial activity against Escherichia coli NKE158 harboring deletion mutation in acrB protein and vector expressing cpxAR gene; assay type: functional
Escherichia coli [9] = assay: Antibacterial activity against Escherichia coli NKE156 harboring deletion mutation in acrB protein and vector expressing acrD gene; assay type: functional
Escherichia coli [10] = assay: Antibacterial activity against Escherichia coli NKE1365 harboring deletion mutation in acrB and mdtABC protein; assay type: functional
Escherichia coli [11] = assay: Antibacterial activity against Escherichia coli NKE160 harboring deletion mutation in acrB protein and vector expressing tolC gene; assay type: functional
Escherichia coli [12] = assay: Antibacterial activity against Escherichia coli NKE1355 harboring deletion mutation in acrB protein and plasmid expressing BAD gene in presence of increasing concentration of arabinose; assay type: functional, organism-based; method in brief: as §1
Escherichia coli [13] = assay: Antibacterial activity against Escherichia coli NKE96 harboring deletion mutation in acrB protein; assay type: functional
Escherichia coli [14] = assay: Antibacterial activity against Escherichia coli NKE1368 harboring deletion mutation in acrB, acrD and mdtABC genes and carrying empty pHSG398 vector
Escherichia coli [15] = assay: Antibacterial activity against Escherichia coli NKE1366 harboring deletion mutation in acrB and vector expressing mdtABC gene; assay type: functional
Escherichia coli [16] = assay: Antibacterial activity against Escherichia coli NKE127 harboring deletion mutation in acrB and cpxAR protein; assay type: functional
Escherichia coli [17] = assay: Antibacterial activity against Escherichia coli NKE155 harboring deletion mutation in acrB protein and plasmid expressing nlpE gene; assay type: functional
Escherichia coli [18] = assay: Antibacterial activity against Escherichia coli NKE128 harboring deletion mutation in acrB and tolC protein; assay type: functional
Escherichia coli [19] = assay: Antibacterial activity against Escherichia coli NKE126 harboring deletion mutation in acrB and acrD protein; assay type: functional
Escherichia coli [20] = assay: Antibacterial activity against Escherichia coli NKE1367 harboring deletion mutation in acrB, mdtABC protein and plasmid expressing nlpE gene; assay type: functional

Compound | MIC (Escherichia coli [1]) | MIC (Escherichia coli [2]) | MIC (Escherichia coli [3]) | MIC (Escherichia coli [4]) | Activity (Escherichia coli [5]) | MIC (Escherichia coli [6]) | MIC (Escherichia coli [7]) | MIC (Escherichia coli [8]) | MIC (Escherichia coli [9]) | MIC (Escherichia coli [10]) | MIC (Escherichia coli [11]) | Activity (Escherichia coli [12]) | MIC (Escherichia coli [13]) | MIC (Escherichia coli [14]) | MIC (Escherichia coli [15]) | MIC (Escherichia coli [16]) | MIC (Escherichia coli [17]) | MIC (Escherichia coli [18]) | MIC (Escherichia coli [19]) | MIC (Escherichia coli [20])
C[C@H]1[C@H](NC(=O)/C(=N\OC(C)(C)C(=O)O)c2csc(N)n2)C(=O)N1S(=O)(=O)O [AZTREONAM] | 0.063 µg/mL (≈ 0.145 µM) | 0.063 µg/mL (≈ 0.145 µM) | 0.063 µg/mL (≈ 0.145 µM) | 0.063 µg/mL (≈ 0.145 µM) | inactive | 0.063 µg/mL (≈ 0.145 µM) | 0.063 µg/mL (≈ 0.145 µM) | 0.063 µg/mL (≈ 0.145 µM) | 0.063 µg/mL (≈ 0.145 µM) | 0.063 µg/mL (≈ 0.145 µM) | 0.063 µg/mL (≈ 0.145 µM) | Active | 0.063 µg/mL (≈ 0.145 µM) | 0.063 µg/mL (≈ 0.145 µM) | 0.063 µg/mL (≈ 0.145 µM) | 0.063 µg/mL (≈ 0.145 µM) | 0.25 µg/mL (≈ 0.574 µM) | 0.063 µg/mL (≈ 0.145 µM) | 0.063 µg/mL (≈ 0.145 µM) | 0.25 µg/mL (≈ 0.574 µM)
CC1(C)S[C@@H]2[C@H](NC(=O)C(C(=O)O)c3ccccc3)C(=O)N2[C@H]1C(=O)O (some centres undefined) [CARBENICILLIN] | 1 µg/mL (≈ 2.64 µM) | 1 µg/mL (≈ 2.64 µM) | 2 µg/mL (≈ 5.29 µM) | 1 µg/mL (≈ 2.64 µM) | – | 1 µg/mL (≈ 2.64 µM) | 1 µg/mL (≈ 2.64 µM) | 1 µg/mL (≈ 2.64 µM) | 1 µg/mL (≈ 2.64 µM) | 1 µg/mL (≈ 2.64 µM) | 1 µg/mL (≈ 2.64 µM) | – | 1 µg/mL (≈ 2.64 µM) | 1 µg/mL (≈ 2.64 µM) | 1 µg/mL (≈ 2.64 µM) | 1 µg/mL (≈ 2.64 µM) | 8 µg/mL (≈ 21.1 µM) | 1 µg/mL (≈ 2.64 µM) | 1 µg/mL (≈ 2.64 µM) | 4 µg/mL (≈ 10.6 µM)
NC(=O)OC[C@@H]1[C@H](NC(=O)/C(=N\OCC(=O)O)c2csc(N)n2)C(=O)N1S(=O)(=O)O [CARUMONAM] | 0.031 µg/mL (≈ 0.0665 µM) | 0.031 µg/mL (≈ 0.0665 µM) | 0.063 µg/mL (≈ 0.135 µM) | 0.031 µg/mL (≈ 0.0665 µM) | – | 0.031 µg/mL (≈ 0.0665 µM) | 0.031 µg/mL (≈ 0.0665 µM) | 0.031 µg/mL (≈ 0.0665 µM) | 0.031 µg/mL (≈ 0.0665 µM) | 0.031 µg/mL (≈ 0.0665 µM) | 0.031 µg/mL (≈ 0.0665 µM) | – | 0.031 µg/mL (≈ 0.0665 µM) | 0.031 µg/mL (≈ 0.0665 µM) | 0.031 µg/mL (≈ 0.0665 µM) | 0.031 µg/mL (≈ 0.0665 µM) | 0.25 µg/mL (≈ 0.536 µM) | 0.031 µg/mL (≈ 0.0665 µM) | 0.031 µg/mL (≈ 0.0665 µM) | 0.13 µg/mL (≈ 0.279 µM)
Cn1nnnc1SCC1=C(C(=O)O)N2C(=O)[C@@H](NC(=O)[C@H](O)c3ccccc3)[C@H]2SC1 [CEFAMANDOLE] | 0.063 µg/mL (≈ 0.136 µM) | 0.063 µg/mL (≈ 0.136 µM) | 0.13 µg/mL (≈ 0.281 µM) | 0.063 µg/mL (≈ 0.136 µM) | inactive | 0.063 µg/mL (≈ 0.136 µM) | 0.063 µg/mL (≈ 0.136 µM) | 0.063 µg/mL (≈ 0.136 µM) | 0.063 µg/mL (≈ 0.136 µM) | 0.063 µg/mL (≈ 0.136 µM) | 0.063 µg/mL (≈ 0.136 µM) | Active | 0.063 µg/mL (≈ 0.136 µM) | 0.063 µg/mL (≈ 0.136 µM) | 0.063 µg/mL (≈ 0.136 µM) | 0.063 µg/mL (≈ 0.136 µM) | 0.25 µg/mL (≈ 0.541 µM) | 0.063 µg/mL (≈ 0.136 µM) | 0.063 µg/mL (≈ 0.136 µM) | 0.13 µg/mL (≈ 0.281 µM)
Cc1onc(-c2ccccc2Cl)c1C(=O)N[C@@H]1C(=O)N2[C@@H]1SC(C)(C)[C@@H]2C(=O)O [CLOXACILLIN] | 0.25 µg/mL (≈ 0.574 µM) | 1 µg/mL (≈ 2.29 µM) | 2 µg/mL (≈ 4.59 µM) | 0.5 µg/mL (≈ 1.15 µM) | inactive | 1 µg/mL (≈ 2.29 µM) | 0.5 µg/mL (≈ 1.15 µM) | 1 µg/mL (≈ 2.29 µM) | 1 µg/mL (≈ 2.29 µM) | 1 µg/mL (≈ 2.29 µM) | 0.25 µg/mL (≈ 0.574 µM) | Active | 1 µg/mL (≈ 2.29 µM) | 0.5 µg/mL (≈ 1.15 µM) | 1 µg/mL (≈ 2.29 µM) | 1 µg/mL (≈ 2.29 µM) | 16 µg/mL (≈ 36.7 µM) | 0.25 µg/mL (≈ 0.574 µM) | 1 µg/mL (≈ 2.29 µM) | 4 µg/mL (≈ 9.18 µM)
C[C@H](CCC(=O)O)[C@H]1CC[C@H]2[C@@H]3CC[C@@H]4C[C@H](O)CC[C@]4(C)[C@H]3C[C@H](O)[C@]12C [DEOXYCHOLIC ACID] | 156 µg/mL (≈ 397 µM) | 2500 µg/mL (≈ 6370 µM) | 10000 µg/mL (≈ 25500 µM) | 2500 µg/mL (≈ 6370 µM) | inactive | 5000 µg/mL (≈ 12700 µM) | 2500 µg/mL (≈ 6370 µM) | 2500 µg/mL (≈ 6370 µM) | 5000 µg/mL (≈ 12700 µM) | 5000 µg/mL (≈ 12700 µM) | 156 µg/mL (≈ 397 µM) | Active | 5000 µg/mL (≈ 12700 µM) | 2500 µg/mL (≈ 6370 µM) | 5000 µg/mL (≈ 12700 µM) | 2500 µg/mL (≈ 6370 µM) | 40000 µg/mL (≈ 102000 µM) | 156 µg/mL (≈ 397 µM) | 5000 µg/mL (≈ 12700 µM) | 10000 µg/mL (≈ 25500 µM)
NC[C@H]1O[C@H](O[C@H]2[C@H](O)[C@@H](O[C@H]3O[C@H](CO)[C@@H](O)[C@H](N)[C@H]3O)[C@H](N)C[C@@H]2N)[C@H](O)[C@@H](O)[C@@H]1O [KANAMYCIN] | 2 µg/mL (≈ 4.13 µM) | 1 µg/mL (≈ 2.06 µM) | 4 µg/mL (≈ 8.26 µM) | 2 µg/mL (≈ 4.13 µM) | inactive | 2 µg/mL (≈ 4.13 µM) | 4 µg/mL (≈ 8.26 µM) | 1 µg/mL (≈ 2.06 µM) | 2 µg/mL (≈ 4.13 µM) | 2 µg/mL (≈ 4.13 µM) | 1 µg/mL (≈ 2.06 µM) | Active | 2 µg/mL (≈ 4.13 µM) | 2 µg/mL (≈ 4.13 µM) | 2 µg/mL (≈ 4.13 µM) | 1 µg/mL (≈ 2.06 µM) | 8 µg/mL (≈ 16.5 µM) | 1 µg/mL (≈ 2.06 µM) | 2 µg/mL (≈ 4.13 µM) | 8 µg/mL (≈ 16.5 µM)
CCOc1ccc2ccccc2c1C(=O)N[C@@H]1C(=O)N2[C@@H]1SC(C)(C)[C@@H]2C(=O)O [NAFCILLIN] | 1 µg/mL (≈ 2.41 µM) | 1 µg/mL (≈ 2.41 µM) | 4 µg/mL (≈ 9.65 µM) | 1 µg/mL (≈ 2.41 µM) | inactive | 2 µg/mL (≈ 4.83 µM) | 1 µg/mL (≈ 2.41 µM) | 1 µg/mL (≈ 2.41 µM) | 1 µg/mL (≈ 2.41 µM) | 1 µg/mL (≈ 2.41 µM) | 1 µg/mL (≈ 2.41 µM) | Active | 2 µg/mL (≈ 4.83 µM) | 1 µg/mL (≈ 2.41 µM) | 1 µg/mL (≈ 2.41 µM) | 1 µg/mL (≈ 2.41 µM) | 16 µg/mL (≈ 38.6 µM) | 1 µg/mL (≈ 2.41 µM) | 1 µg/mL (≈ 2.41 µM) | 4 µg/mL (≈ 9.65 µM)
CC1(C)S[C@@H]2[C@H](NC(=O)C(c3ccccc3)S(=O)(=O)O)C(=O)N2[C@H]1C(=O)O (some centres undefined) [SULBENICILLIN] | 1 µg/mL (≈ 2.41 µM) | 1 µg/mL (≈ 2.41 µM) | 2 µg/mL (≈ 4.83 µM) | 1 µg/mL (≈ 2.41 µM) | – | 2 µg/mL (≈ 4.83 µM) | 1 µg/mL (≈ 2.41 µM) | 1 µg/mL (≈ 2.41 µM) | 1 µg/mL (≈ 2.41 µM) | 2 µg/mL (≈ 4.83 µM) | 1 µg/mL (≈ 2.41 µM) | – | 2 µg/mL (≈ 4.83 µM) | 1 µg/mL (≈ 2.41 µM) | 2 µg/mL (≈ 4.83 µM) | 1 µg/mL (≈ 2.41 µM) | 16 µg/mL (≈ 38.6 µM) | 1 µg/mL (≈ 2.41 µM) | 1 µg/mL (≈ 2.41 µM) | 8 µg/mL (≈ 19.3 µM)
